# Compound activity: PubChem BioAssay, several laboratories
# Shown are actives, neighbours in structure and some others; about 3.3% of the full set was active somewhere.
# ROMK mod = ROMK potassium channel modulators, primary screen, cell-based, thallium flux, MLSMR library | ATP-sensitive inward rectifier potassium channel 1 (Homo sapiens), P48048 | Tet-inducible ROMK, thallium flux fluorescence; actives lie on both sides | B-score at 10 µM | actives 2% (n = 130,000);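 active = signal ratio slope over the read window, or its plate-corrected B-score, at least 3 SD from the plate mean, either direction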;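 note: B-score of the F/F0 ratio slope over 7 to 12 s after thallium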
# PMI activator = activators of human PMI, primary screen, biochemical, fluorescence intensity, near-Km mannose 6-phosphate; AID 1214, 2008; Mannose-6-phosphate isomerase (Homo sapiens), P34949; purified human PMI, coupled resazurin fluorescence, 20 min; active compounds read high; 1 = vehicle control, 0 substrate-free wells; activation factor at 20 µM; actives 0.005% (n = 190,000);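 active = activation factor of 2 or more at 20 µM, relative to plate controls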
# ABCB1 block = ABCB1 efflux pump inhibitors, primary screen, cell-based, multiplex, flow cytometry, ABCG2 counter-screen. CCRF-Adr cells, JC-1 efflux. inhibition, % at 6.6 µM. actives 0.067% (n = 190,000); in the data active = inhibition above about 40%;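 note: 0% = vehicle and 100% = reference inhibitor; higher value means more JC-1 retained so stronger ABCB1 efflux block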
# ABCG2 block = ABCG2 efflux pump inhibitors, primary screen, multiplex with ABCB1, IgMXP3 cells, flow cytometry | Broad substrate specificity ATP-binding cassette transporter ABCG2 (Homo sapiens), Q9UNQ0 | JC-1 efflux | inhibition, % at 6.6 µM | actives 0.1% (n = 190,000);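 active = inhibition above 80%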;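 note: 0% = DMSO and 100% = nicardipine control wells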
#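 Assay system – ABCG2 IgMXP3 and barcoded ABCB1 CCRF-Adr cell mix · Input – 3 million cells/mL in well · Reagent – JC-1 fluorescent substrate · Compound – single test compound dose, 6.6 µM final · Timing – 10 min exposure at 25 °C with rotation, no wash · Detection – flow cytometry of retained JC-1 fluorescence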
# KCC2 mod = KCC2 cotransporter modulators, thallium flux, primary screen, cell-based, HEK293 KCC2, FluoZin-2 fluorescence, MLSMR; Solute carrier family 12 member 5 (Homo sapiens), Q9H2X9; KCC2 cells, thallium flux FluoZin-2 fluorescence; B-score of Tl+ flux slope (higher = more flux/activation; lower = inhibition) at 10 µM; actives 2.2% (n = 190,000); AID 1456, 2008;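 active = thallium flux slope and its plate-corrected score both differing from the plate sample mean at a set confidence after two filtering rounds, in either direction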;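 note: slope of fluorescence scaled to starting intensity during 10 to 20 s after thallium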
# Target sequence (Q9H2X9 whole entry, looked up): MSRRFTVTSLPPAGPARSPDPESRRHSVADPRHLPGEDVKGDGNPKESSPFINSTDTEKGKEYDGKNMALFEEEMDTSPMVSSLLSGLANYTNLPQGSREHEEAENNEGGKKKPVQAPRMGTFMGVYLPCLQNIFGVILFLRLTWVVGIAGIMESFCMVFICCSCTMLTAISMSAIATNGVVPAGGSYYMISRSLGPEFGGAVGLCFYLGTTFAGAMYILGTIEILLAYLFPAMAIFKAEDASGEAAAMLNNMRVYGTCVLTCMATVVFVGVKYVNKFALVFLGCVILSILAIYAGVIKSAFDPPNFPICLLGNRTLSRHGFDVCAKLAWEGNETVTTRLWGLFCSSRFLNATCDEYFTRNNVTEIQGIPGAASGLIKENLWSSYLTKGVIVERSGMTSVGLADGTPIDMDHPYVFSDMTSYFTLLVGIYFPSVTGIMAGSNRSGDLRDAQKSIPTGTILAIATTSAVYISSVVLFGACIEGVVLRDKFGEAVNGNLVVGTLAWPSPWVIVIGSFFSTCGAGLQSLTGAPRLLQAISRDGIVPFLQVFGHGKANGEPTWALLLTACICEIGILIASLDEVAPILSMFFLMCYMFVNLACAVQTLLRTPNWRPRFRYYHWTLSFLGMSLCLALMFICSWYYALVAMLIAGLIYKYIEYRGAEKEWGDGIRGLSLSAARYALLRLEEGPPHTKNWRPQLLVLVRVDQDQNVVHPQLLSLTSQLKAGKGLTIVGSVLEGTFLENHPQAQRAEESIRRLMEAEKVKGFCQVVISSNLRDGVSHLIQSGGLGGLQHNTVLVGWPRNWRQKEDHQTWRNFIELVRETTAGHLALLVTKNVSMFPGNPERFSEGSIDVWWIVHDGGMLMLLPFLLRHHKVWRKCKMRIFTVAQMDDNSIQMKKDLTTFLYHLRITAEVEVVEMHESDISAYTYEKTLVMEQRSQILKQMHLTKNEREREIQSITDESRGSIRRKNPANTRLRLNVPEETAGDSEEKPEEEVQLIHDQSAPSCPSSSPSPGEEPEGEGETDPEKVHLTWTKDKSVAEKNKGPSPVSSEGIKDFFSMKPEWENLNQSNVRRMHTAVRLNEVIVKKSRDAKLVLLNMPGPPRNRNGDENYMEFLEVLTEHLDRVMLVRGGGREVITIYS
# PMI act hi M6P = human PMI activators, high substrate, primary screen, biochemical, fluorescence intensity, near-saturating mannose 6-phosphate. actives 0.34% (n = 190,000). AID 1216, 2008. coupled PMI enzyme assay, resazurin fluorescence, 20 min; active compounds read high; 1 = untreated enzyme, 0 = substrate-free blank. activation factor at 20 µM. Mannose-6-phosphate isomerase (Homo sapiens), P34949;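 active = activation factor of 2 or more at 20 µM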
#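 Test system: human phosphomannose isomerase with PGI, G6PDH, diaphorase coupling enzymes / Doses: 20 µM compound, 1% DMSO / Times: enzyme reaction with compound 20 min at room temperature / Measured by: Diaphorase-driven resazurin-to-resorufin fluorescence, excitation 544, emission 590 nm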
# Numbers without * were called inactive; . = no result shown.
SMILES,ROMK mod,PMI activator,ABCB1 block,ABCG2 block,KCC2 mod,PMI act hi M6P
Fc1ccccc1Oc1nc(-c2ccncc2)nc2ccccc12,.,.,.,.,-0.19,.
O=C(Cn1nnc2ccccc21)N/N=C/c1ccco1,.,0.8,0,0,0.32,0.9
COc1cccc(C(=O)NC(=S)N2CCN(c3ccc(C(F)(F)F)cc3[N+](=O)[O-])CC2)c1,.,0.8,7,18,8.8*,0.9
COc1ccccc1/C=C/C=N/NC(=O)c1cccs1,.,.,.,.,-0.54,.
COc1ccc(C2C(C(=O)OCC3CCCO3)=C(C)NC3=C2C(=O)CC(c2ccco2)C3)cc1O (centres undefined),.,0.9,0,3,-1.5,0.9
CCOC(=O)N1CCN(S(=O)(=O)c2cc([N+](=O)[O-])ccc2C)CC1,1.7,0.9,1,0,0.23,0.9
NC(=S)N/N=C/c1ccc(-c2cc(Cl)c(Cl)cc2Cl)o1,.,1.6,0,0,.,2*
Cc1cccc(C)c1NC(=S)NC(=O)c1ccc(Br)o1,2.1*,0.9,0,4,192*,0.9
Cc1ccc(-n2nc(C)c(=O)c(-c3ccccc3)c2NC(=O)c2cccs2)cc1,-0.079,.,.,.,-0.75,.
O=C1NC2(CCC3(CC2)OCCO3)NN1c1ccc(Cl)cc1,.,1.8,0,4,0.37,2.7*
CC1CCN(c2ccc(NC(=S)NC(=O)c3ccco3)cc2)CC1,.,0.8,0,4,25*,1
COc1ccc(CN(C)CC(=O)NC(=O)NCc2ccccc2)cc1OC,.,1,1,2,5*,1
Oc1ccc(N=Nc2cccc(Cl)c2)cc1C=Nc1ccc(N2CCOCC2)cc1,.,0.8,0,6,-0.14,0.7
Cc1nnc(NC(=O)CSc2ccc3nnc(-c4cccnc4)n3n2)s1,-0.44,1.2,0,5,1.3,1.1
CC1Cn2c(nc(=O)c3c2NCN(CCc2ccccc2)C3)S1 (centres undefined),.,0.9,1,5,0.81,0.9
Cc1cc2cc(CN(C(=O)C3CC3)C3CCCC3)c3nnnn3c2cc1C,.,0.9,3,5,-1.9,0.9
N#Cc1cc(-c2ccccc2)nc(Oc2ccccc2)n1,-0.087,0.8,0,1,0.044,0.8
Cc1ccc(NC(=S)N(Cc2ccc(Br)cc2)Cc2ccc(C(=O)O)cc2)cc1C,1.7,0.9,0,-1,-1.1,0.9
Cc1ccc(S(=O)(=O)Nc2ccc3c(c2)nc2n3CCN(Cc3ccccc3)C2)cc1,.,1.5,1,9,1.3,2.2*
COc1ccccc1CN(Cc1cc2cc(C)ccc2[nH]c1=O)Cc1nnnn1CC1CCCO1 (centres undefined),-1.7,0.9,2,20,-1.7,1
Cc1cc(Nc2ccccc2)nc(NCc2ccccc2)n1,.,1,0,28,0.18,1
CCOc1ccc(C(=O)N/N=C/c2cc([N+](=O)[O-])cs2)cc1,.,1.1,2,18,1.6,1.1
COc1ccc(NCC(=O)N/N=C(\C)c2cc3ccccc3o2)cc1,-0.51,1,0,0,0.3,0.8
CCCOC(=O)c1c(NC(=O)C2C3C=CC(C3)C2C(=O)O)sc2c1CCC(C)C2 (centres undefined),3.5*,0.7,0,0,-3.1*,0.9
CCN1C(=O)/C(=C\C(=O)c2cccs2)c2cc(Br)ccc21,-2.2,0.9,2,15,0.23,0.8
SMILES,ROMK mod,PMI activator,ABCB1 block,ABCG2 block,KCC2 mod,PMI act hi M6P
Fc1ccc(-c2n[nH]c(=S)n2CC2CCCO2)cc1 (centres undefined),2.4*,1,0,1,0.45,1
O=C(NC(=S)N1CCCCC1)c1cccs1,0.9,0.8,0,-3,0.56,0.9
NC(=O)COC(=O)c1cc([N+](=O)[O-])ccc1NCCO,.,.,.,.,-0.68,.
C=CCn1c(=S)[nH]c2scc(-c3ccc(C)o3)c2c1=O,7.5*,1.1,2,12,61*,1
CCOc1ccccc1NC(=S)N1CCC(c2nc3ccccc3o2)CC1,-0.43,0.9,1,7,-0.58,0.9
N#Cc1nc(Cc2ccccc2)oc1NCc1cccnc1,.,1.1,0,1,0.097,1
CN(c1ccccc1)S(=O)(=O)c1ccc(NC(=S)NC(=O)c2ccccc2)cc1,.,1,1,5,3*,1
CCCCOC(=O)c1cc(-c2ccc(/C=N/n3cnnc3)o2)ccc1Cl,.,.,.,.,0.52,.
CCCCN(CCCC)C(=S)NC(=O)C(C)(C)C,.,1,0,-1,38*,1.1
CC(C(=O)NC1CCCC1)N1CCN(Cc2ccccc2)CC1 (centres undefined),-0.45,1.1,0,1,1.1,1
Cc1cc(C)c2[nH]c(=S)cc(C)c2c1,2.2,1.5,0,1,31*,1.8
O=C(/C=C/c1ccccc1)NC(=S)NNC(=O)c1ccco1,-0.26,1.1,-1,-3,6.4*,1.1
C/C(=N\N1CCN(c2ccccc2)CC1)c1ccncc1,-0.17,1,0,1,0.57,1
Cc1cc(-c2csc(N)n2)c(C)n1CCc1ccccc1,.,1.7,1,3,-0.14,2*
Clc1ccc(-n2ncc3c(NCc4ccco4)ncnc32)cc1,3.9*,1.2,0,3,-0.21,1.2
CC(=O)c1ccc(OC(C)C)c(CN2CCCCC2)c1,.,1,0,11,0.046,1
CCCc1noc2c1C(c1ccoc1)C(C#N)=C(N)N2 (centres undefined),-2.6*,1,1,34,.,0.9
CCOC(=O)C1(C)/C(=N/Nc2ccccc2)C(=O)C(=O)N1c1ccccc1 (centres undefined),0.072,1.7,0,1,-1.8,2.1*
O=c1c2c3c(sc2[nH]c(=S)n1Cc1ccco1)CCC3,-5.5*,.,.,.,78*,.
Cc1cccc2sc(NC(=O)Cn3cccc3)nc12,.,0.9,0,2,12*,0.8
C/C(=N\NC(=O)c1csc(C)c1C)c1ccc(Cl)s1,-0.046,1.2,0,1,22*,1.2
Cc1ccc(C(=O)CC(=O)c2cccc(F)c2)c(O)c1,-0.2,1.1,0,0,22*,1.2
